Reference: ChEMBL document CHEMBL1158986, “New antimicrobial filicinic acid derivatives from Hypericum drummondii” (1991)
≈ marks a conversion by molar mass, not a printed value.

Tests used:
Format in all cases: functional
[1] = test system: Mycolicibacterium smegmatis; assay: Antimicrobial activity against Mycobacterium smegmatis after 48 hrs by twofold serial broth dilution technique
Summary of the method: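 Mycobacterium smegmatis (ATCC 607) grown in eugon broth. Twofold serial broth dilution from 0.20 to 100 μg/ml, tubes kept at 37°, MIC read after 48 h as the lowest concentration preventing growth. Streptomycin sulfate included as standard control.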

Bacillus subtilis = assay: Antimicrobial activity against Bacillus subtilis after 24 hrs by twofold serial broth dilution technique
Summary of the method: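 B. subtilis (ATCC 6633) cultured in eugon broth. MIC by twofold serial broth dilution, compounds tested over 0.20–100 μg/ml. Tubes incubated at 30°, read after 24 h. MIC taken as the lowest concentration inhibiting growth. Streptomycin sulfate as standard control.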

Staphylococcus aureus = assay: Antimicrobial activity against Staphylococcus aureus after 24 hrs by twofold serial broth dilution technique
Summary of the method: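 S. aureus (ATCC 6538) cultured in eugon broth. Twofold serial broth dilution covering 0.20–100 μg/ml. Incubation at 37° for 24 h. MIC is the lowest concentration with no growth. Streptomycin sulfate served as standard control.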

Compound	MIC [1] [µg/mL]	MIC (Bacillus subtilis) [µg/mL]	MIC (Staphylococcus aureus) [µg/mL]
CC(=O)C1=C(O)C(C)(CC=C(C)C)C(O)=C(Cc2c(O)c(C(C)=O)c(O)c3c2OC(C)(C)C=C3)C1=O (stereo not given) [ISODRUMMONDIN D]	1.56 (≈ 3.14 µM)	0.2 (≈ 0.403 µM)	0.78 (≈ 1.57 µM)
CC(=O)C1=C(O)C(C)(CC=C(C)C)C(O)=C(Cc2c(O)c(CC=C(C)C)c(O)c(C(C)=O)c2O)C1=O (stereo not given) [DRUMMONDIN F]	1.56 (≈ 3.13 µM)	0.78 (≈ 1.56 µM)	0.78 (≈ 1.56 µM)
CC(=O)C1=C(O)C(C)(CC=C(C)C)C(O)=C(Cc2c(O)c3c(c(C(C)=O)c2O)OC(C)(C)C=C3)C1=O (stereo not given) [DRUMMONDIN D]	1.56 (≈ 3.14 µM)	0.39 (≈ 0.785 µM)	0.78 (≈ 1.57 µM)

Other lines, results leading:

MIC [1] [µg/mL]	MIC (Bacillus subtilis) [µg/mL]	MIC (Staphylococcus aureus) [µg/mL]	Compound
3.12 (≈ 6.26 µM)	0.2 (≈ 0.401 µM)	0.39 (≈ 0.782 µM)	CC(=O)C1=C(O)C(C)(CC=C(C)C)C(O)=C(Cc2c(OCC=C(C)C)cc(O)c(C(C)=O)c2O)C1=O (stereo not given) [DRUMMONDIN E]
1.56 (≈ 2.68 µM)	0.78 (≈ 1.34 µM)	12.5 (≈ 21.5 µM)	CN[C@@H]1[C@H](O[C@H]2[C@H](O[C@H]3[C@H](O)[C@@H](O)[C@H](N=C(N)N)[C@@H](O)[C@@H]3N=C(N)N)O[C@@H](C)[C@]2(O)C=O)O[C@@H](CO)[C@H](O)[C@H]1O [STREPTOMYCIN]
